Measurements published in article PMC4415852 (Cancer cell, 2015).

Columns and labels:
[1] = tested on: MLL leukemia patient samples; assay: Methylcellulose colony forming assay, MLL leukemia primary patient samples; type: cell-based, human; details: at submicromolar or low micromolar concentrations, 14 days
Procedure, shortened: (§1)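 Primary cells (peripheral blood mononuclear, thawed) were pre-cultured 24 hr in RPMI-1640 with 10% FBS, 1% penicillin/streptomycin, 10 ng/mL human IL-3 and 10 ng/mL IL-6 plus SCF. They were then plated in duplicate at 7.5–15 × 10^4 cells in cytokine-supplemented methylcellulose containing test compound or DMSO. Incubation was 14 days at 37 °C, 5% CO2, followed by iodonitrotetrazolium chloride staining. Colony counts were normalized to DMSO; mean ± SD, n = 2.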

MLL-AF9 leukemia = assay: Bone marrow transplantation model of murine MLL-AF9 leukemia; type: in vivo; details: for increase of median survival: MI-463 50 mg/kg, MI-503 80 mg/kg, twice daily oral gavage, 10 days
[2] = Pharmacokinetic studies in mice; type: in vivo; details: single intravenous or oral dose
[3] = tested on: control AML patient samples; type: cell-based, human; details: except at the highest concentration (6 μM) in the AML-9571 sample
Procedure, shortened: as §1

[4] = tested on: human leukemia cell lines without MLL translocations; assay: MTT assay, human leukemia cell lines without MLL translocations; type: cell-based; details: in words
Procedure, shortened: (§2)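 Cells were plated with test compound or 0.25% DMSO and kept at 37 °C for 7 days. At day 4 the media was changed, viable cell numbers were reset to the starting density and compound was re-added. Read-out was MTT with absorbance at 570 nm, from titration curves. Mean ± SD, n = 4. Non-MLL lines were HL-60, NB4 and Jurkat; murine bone marrow cells were Hoxa9/Meis1-transformed.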

[5] = tested on: MV4;11 human MLL leukemia cells; details: for inhibition of tumor growth: once daily i.p., MI-503 60 mg/kg, MI-463 35 mg/kg, in words
[6] = Tolerability in normal C57BL/6 mice; type: in vivo; details: 10 days, twice daily oral gavage
Procedure, shortened: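 Normal C57BL/6 mice received test compound or vehicle by oral gavage twice daily for 10 days, the same regimen as the leukemia survival studies. Body weight, organ weight and tissue damage were assessed afterwards.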

[7] = tested on: MLL leukemia patient samples; assay: Cell viability assay in primary MLL leukemia patient samples; type: cell-based, human; details: 7 days of treatment, in words
Procedure, shortened: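 Primary AML cells (mononuclear cells from peripheral blood, isolated by density gradient and red cell lysis, frozen in 10% DMSO) were exposed to test compound or 0.25% DMSO vehicle for 7 days. Stains were anti-human CD45, CD34 and CD38, then Annexin V and 7-AAD, with ≥2 × 10^5 events per sample by flow cytometry. Annexin V/7-AAD double negative cells counted as viable, shown as % of DMSO. Blasts were hCD45+. Mean ± SD, n = 2.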

[8] = tested on: BMCs transformed with the Hoxa9/Meis1 oncogenes (HM-2); assay: MTT cell viability assay, Hoxa9/Meis1 transformed BMCs; type: cell-based, murine; details: HM-2 BMCs, 7 days
Procedure, shortened: as §2

Metabolic stability = type: in vitro ADME; details: in words
[9] = tested on: murine bone marrow cells (BMC) transformed with the MLL-AF9 oncogene; assay: MTT cell viability assay, MLL-AF9 transformed BMCs; type: cell-based; details: read-out: half-maximal growth inhibitory concentration (GI50); after 7 days of treatment
Procedure, shortened: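 Leukemia cells were plated and exposed to a test compound titration or 0.25% DMSO at 37 °C for 7 days. On day 4, media was changed, viable cell numbers were reset to the starting density and compound was re-supplied. Viability was read by MTT absorbance at 570 nm from titration curves. n = 4, mean ± SD.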

menin = molecular target: T1, menin (Homo sapiens, UniProt O00255); assay: Isothermal Titration Calorimetry, binding to menin; details: in words
T1 sequence (O00255 1-610): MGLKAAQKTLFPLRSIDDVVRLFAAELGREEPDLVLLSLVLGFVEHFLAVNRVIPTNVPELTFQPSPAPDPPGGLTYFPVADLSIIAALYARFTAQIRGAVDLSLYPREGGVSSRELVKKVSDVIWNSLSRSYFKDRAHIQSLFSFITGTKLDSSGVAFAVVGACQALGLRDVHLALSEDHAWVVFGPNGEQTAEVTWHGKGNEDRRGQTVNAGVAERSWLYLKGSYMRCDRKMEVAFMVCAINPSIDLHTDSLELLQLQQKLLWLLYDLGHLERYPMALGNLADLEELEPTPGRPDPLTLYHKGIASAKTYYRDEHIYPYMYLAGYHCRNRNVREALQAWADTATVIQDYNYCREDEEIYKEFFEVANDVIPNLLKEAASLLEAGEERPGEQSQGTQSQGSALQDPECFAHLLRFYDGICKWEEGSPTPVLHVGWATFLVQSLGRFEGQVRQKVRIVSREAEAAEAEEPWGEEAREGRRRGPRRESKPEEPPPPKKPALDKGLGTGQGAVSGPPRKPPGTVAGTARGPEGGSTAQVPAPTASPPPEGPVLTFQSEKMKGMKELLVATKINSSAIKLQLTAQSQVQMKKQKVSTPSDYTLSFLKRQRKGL

[10] = tested on: MV4;11 human leukemia cells expressing MLL-AF4; assay: Long term viability study in MV4; type: cell-based; details: MV4;11, at day 10, first treatment phase
Procedure, shortened: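 Cycle of 10 days exposure to test compound at several concentrations, 10 days wash-out without compound, then 10 further days of re-treatment. Viable cell numbers were normalized to the DMSO control. Values are means of duplicates ± SD. The day-10 read-out is taken from the first exposure phase.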

[11] = molecular target: T2, menin-MLL-AF9 interaction (Homo sapiens, UniProt O00255); assay: Co-immunoprecipitation in HEK293 cells transfected with MLL-AF9; type: cell-based; details: at sub-micromolar concentrations
T2 sequence (O00255 1-610): T1 sequence (O00255 1-610)

SMILES | reduction in colony number [1] | increase of median survival (MLL-AF9 leukemia) | body weight loss / tolerability (MLL-AF9 leukemia; MLL-AF9 leukemia mice, 10 days of treatment, twice daily p.o.) | oral bioavailability [2] | effect on colony formation [3] | growth suppressive activity [4] | inhibition of tumor growth [5] | body weight, organ weight, tissue damage [6] | effect on cell growth and blast population [7] | effect on cell growth inhibition [8] | metabolic stability (Metabolic stability) | GI50 [9] [nM] | binding affinity to menin (menin) | reduction in MV4;11 tumor volume ([5]; 60 mg/kg once daily i.p.) | GI50 [10] [nM] | inhibition of the menin-MLL-AF9 interaction [11]
Cc1c(CN2CCC(Nc3ncnc4sc(CC(F)(F)F)cc34)CC2)ccc2[nH]c(C#N)cc12 [MI-463] | over 50% | ~ 70% | no significant body weight loss | ~ 45% | little effect | only a minimal effect | strong inhibition | no decrease in body weight, organ weight or tissue damage | marked decrease | no effect | – | – | – | – | – | –
CC1(C)CN=C(N2CCN(c3ncnc4sc(CC(F)(F)F)cc34)CC2)S1 [MI-2-2] | – | – | – | – | – | – | – | – | – | – | very poor | – | – | – | – | –
Cc1c(CN2CCC(Nc3ncnc4sc(CC(F)(F)F)cc34)CC2)ccc2c1cc(C#N)n2Cc1cn[nH]c1 [MI-503] | over 50% | ~ 45% | – | 75% | little effect | only a minimal effect | strong inhibition | no decrease in body weight, organ weight or tissue damage | – | no effect | – | 220 | low nanomolar | over 80% | 200 | effectively inhibit
